In ChEMBL document CHEMBL4359830, “Discovery and structure-activity relationship of novel diphenylthiazole derivatives as BTK inhibitor with potent activity against B cell lymphoma cell lines” (Eur J Med Chem, 2019) one finds IC50 and inhibition data, which are given here for 20 compounds.

The term IC50 denotes the concentration that inhibits the measured activity by half. For orientation: inhibition means the relative decrease from the control value, in per cent. Read a high inhibition as a strong effect.

Tyrosine-protein kinase BTK, sequence (Q06187 whole entry): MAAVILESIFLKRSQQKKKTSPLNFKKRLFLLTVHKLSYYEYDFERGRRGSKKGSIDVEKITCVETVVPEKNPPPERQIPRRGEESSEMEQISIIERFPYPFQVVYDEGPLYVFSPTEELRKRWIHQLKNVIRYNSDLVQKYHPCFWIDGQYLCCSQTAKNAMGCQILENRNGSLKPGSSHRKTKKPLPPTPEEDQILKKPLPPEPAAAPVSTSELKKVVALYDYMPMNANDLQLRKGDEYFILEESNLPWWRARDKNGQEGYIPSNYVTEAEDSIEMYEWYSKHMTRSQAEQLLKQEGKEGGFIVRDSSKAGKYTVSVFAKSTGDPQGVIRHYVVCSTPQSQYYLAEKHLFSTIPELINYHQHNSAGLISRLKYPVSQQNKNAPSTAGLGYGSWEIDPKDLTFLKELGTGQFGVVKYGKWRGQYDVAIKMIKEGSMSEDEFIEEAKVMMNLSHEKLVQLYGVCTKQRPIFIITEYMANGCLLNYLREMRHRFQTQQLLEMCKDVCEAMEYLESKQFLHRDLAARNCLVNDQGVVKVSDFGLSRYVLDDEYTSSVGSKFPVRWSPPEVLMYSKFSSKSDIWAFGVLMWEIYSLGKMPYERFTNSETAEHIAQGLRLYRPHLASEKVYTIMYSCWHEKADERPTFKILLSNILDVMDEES

One experiment has as its target Tyrosine-protein kinase BTK (Homo sapiens, UniProt Q06187). Description: Inhibition of human recombinant full length N-terminal His tagged BTK expressed in baculovirus infected Sf9 cells using poly (Glu,Tyr) 4:1 as substrate measured after 60 mins in presence of ATP by ADP-Glo kinase assay.
Conditions: not given
As for `CCOC(=O)c1sc(-c2cccc(NC(=O)c3ccc(C#N)cc3)c2)nc1Nc1ccc(N2CCN(C)CC2)cc1`, the half-inhibitory concentration (IC50) came out at 5.17 µM.

For `CN1CCN(c2ccc(Nc3nc(-c4cccc(NC(=O)c5ccco5)c4)sc3C(N)=O)cc2)CC1`, the IC50 stood at 0.073 µM.

As for `CCOC(=O)c1sc(-c2cccc(NC(=O)c3ccc(N(C)C)cc3)c2)nc1Nc1ccc(N2CCOCC2)cc1`, the IC50 is 4.2 µM.

As to `CN1CCN(c2ccc(Nc3nc(-c4cccc(NC(=O)c5ccc(C(C)(C)C)cc5)c4)sc3C(N)=O)cc2)CC1`, the half-maximal inhibitory concentration (IC50) turned out to be 5.25 µM.

In the case of `CN1CCN(c2ccc(Nc3nc(-c4cccc(NC(=O)c5ccccc5)c4)sc3C(N)=O)cc2)CC1`, the half-inhibitory concentration (IC50) was determined as 0.159 µM.

The test system of another experiment is Ramos. In words: Antiproliferative activity against human Ramos cells at 40 uM measured after 72 hrs by CCK-8 assay relative to control. It counts as functional. To be noted: Homo sapiens, Ramos, 72 h. A digest of the protocol:
(§1)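 Ramos or Raji cells in RPMI-1640 with 10% FBS and 1% penicillin-streptomycin at 37 °C, 5% CO2. Seeded at 2000–3000 cells/well one day before compound addition. Exposure 72 h, then CCK-8 with absorbance at 450 nm. […] Single-point inhibition at 40 µM reported as mean ± standard deviation.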
Background: Formazan colour is commonly taken as a measure of viable cells.
In turn, `CCOC(=O)c1sc(-c2cccc(NC(=O)c3ccc(C(C)(C)C)cc3)c2)nc1Nc1ccc(N2CCN(C)CC2)cc1` yielded an inhibition at 40 µM of 21.2%.

The compound `CCOC(=O)c1sc(-c2cccc(NC(=O)c3ccc(C(C)(C)C)cc3)c2)nc1Nc1ccc(N2CCOCC2)cc1` returned an inhibition at 40 µM of 14%.

On to `CN1CCN(c2ccc(Nc3nc(-c4cccc(NC(=O)c5cccc(F)c5)c4)sc3C(N)=O)cc2)CC1`, for which 40 µM produced 16.2% inhibition.

`CCOC(=O)c1sc(-c2cccc(NC(=O)c3ccc(C(F)(F)F)cc3)c2)nc1Nc1ccc(N2CCN(C)CC2)cc1` came in with an inhibition at 40 µM of 18.4%.

As for `CCOC(=O)c1sc(-c2cccc(NC(=O)c3ccc(C(F)(F)F)cn3)c2)nc1Nc1ccc(N2CCN(C)CC2)cc1`, the inhibition at 40 µM was 19%.

Compound `CCOC(=O)c1sc(-c2cccc(NC(=O)c3ccc(F)c(Cl)c3)c2)nc1Nc1ccc(N2CCN(C)CC2)cc1` registered an inhibition at 40 µM of 72.5%.

The compound `CCOC(=O)c1sc(-c2cccc(NC(=O)c3ccc(F)cc3)c2)nc1Nc1ccc(N2CCOCC2)cc1` yielded an inhibition at 40 µM of 3.96%.

`CCOC(=O)c1sc(-c2cccc(NC(=O)[C@H]3CC[C@H](C)CC3)c2)nc1Nc1ccc(N2CCN(C)CC2)cc1` showed an inhibition at 40 µM of 19.9%.

`CCOC(=O)c1sc(-c2cccc(NC(=O)c3ccc(F)cc3)c2)nc1Nc1ccc(N2CCN(C)CC2)cc1`: 40 µM produced 3.53% inhibition.

`CCOC(=O)c1sc(-c2cccc(NC(=O)c3ccc(F)cc3)c2)nc1Nc1ccc(C(=O)N2CCOCC2)cc1` registered an inhibition at 40 µM of 31.1%.

`CCOC(=O)c1sc(-c2cccc(NC(=O)c3ccc(C#N)cc3)c2)nc1Nc1ccc(N2CCN(C)CC2)cc1` yielded an inhibition at 40 µM of 97.5%.

Take `CN1CCN(c2ccc(Nc3nc(-c4cccc(NC(=O)c5ccco5)c4)sc3C(N)=O)cc2)CC1`: the inhibition at 40 µM worked out at 96.7%.

`CN1CCN(c2ccc(Nc3nc(-c4cccc(NC(=O)c5ccc(F)c(Cl)c5)c4)sc3C(=O)O)cc2)CC1` yielded an inhibition at 40 µM of 98.6%.

Consider `CCOC(=O)c1sc(-c2cccc(NC(=O)c3ccc(C(F)(F)F)cc3)c2)nc1Nc1ccc(C(=O)N2CCOCC2)cc1`, for which the inhibition at 40 µM was found to be 49.9%.

Turning to `CCOC(=O)c1sc(-c2cccc(NC(=O)c3ccc(N(C)C)cc3)c2)nc1Nc1ccc(N2CCOCC2)cc1`, the inhibition at 40 µM amounted to 12.3%.

As to `CN1CCN(c2ccc(Nc3nc(-c4cccc(NC(=O)c5ccc(C(C)(C)C)cc5)c4)sc3C(N)=O)cc2)CC1`, the inhibition at 40 µM is 80.1%.

`CN1CCN(c2ccc(Nc3nc(-c4cccc(NC(=O)c5ccccc5)c4)sc3C(N)=O)cc2)CC1` had an inhibition at 40 µM of 98.1%.

Compound `CCOC(=O)c1sc(-c2cccc(NC(=O)c3ccc(C(C)(C)C)cc3)c2)nc1Nc1ccc(C(=O)N2CCOCC2)cc1` yielded an inhibition at 40 µM of 82.6%.

Take `CN1CCN(c2ccc(Nc3nc(-c4cccc(NC(=O)c5ccccc5)c4)sc3C(=O)O)cc2)CC1`: the inhibition at 40 µM was 26.3%.

In the case of `CCOC(=O)c1sc(-c2cccc(NC(=O)c3ccc(Cl)cc3)c2)nc1Nc1ccc(N2CCN(C)CC2)cc1`, testing at 40 µM gave an inhibition of 46.9%.

A further experiment concerns Ramos. Description: Antiproliferative activity against human Ramos cells measured after 72 hrs by CCK-8 assay.
Conditions: not given
The class given is functional, cell-based. In outline:
as §1
`CCOC(=O)c1sc(-c2cccc(NC(=O)c3ccc(F)c(Cl)c3)c2)nc1Nc1ccc(N2CCN(C)CC2)cc1` displayed a 50% inhibitory concentration (IC50) of 29.2 µM.

Compound `CCOC(=O)c1sc(-c2cccc(NC(=O)c3ccc(C#N)cc3)c2)nc1Nc1ccc(N2CCN(C)CC2)cc1` showed an IC50 of 4.28 µM.

Regarding `CN1CCN(c2ccc(Nc3nc(-c4cccc(NC(=O)c5ccco5)c4)sc3C(N)=O)cc2)CC1`, the concentration for half-maximal inhibition (IC50) was 19.7 µM.

`CN1CCN(c2ccc(Nc3nc(-c4cccc(NC(=O)c5ccc(F)c(Cl)c5)c4)sc3C(=O)O)cc2)CC1` displayed an IC50 of 5.6 µM.

Take `CN1CCN(c2ccc(Nc3nc(-c4cccc(NC(=O)c5ccc(C(C)(C)C)cc5)c4)sc3C(N)=O)cc2)CC1`: inhibition was half-maximal at 8.6 µM (IC50).

Regarding `CN1CCN(c2ccc(Nc3nc(-c4cccc(NC(=O)c5ccccc5)c4)sc3C(N)=O)cc2)CC1`, inhibition was half-maximal at 1.76 µM (IC50).

`CCOC(=O)c1sc(-c2cccc(NC(=O)c3ccc(C(C)(C)C)cc3)c2)nc1Nc1ccc(C(=O)N2CCOCC2)cc1` came in with an IC50 of 25.2 µM.

The test system of a further experiment is Raji. Description: Antiproliferative activity against human Raji cells at 40 uM measured after 72 hrs by CCK-8 assay relative to control. The class given is functional. To be noted: Homo sapiens, Raji, 72 h. In outline:
as §1
Take `CCOC(=O)c1sc(-c2cccc(NC(=O)c3ccc(C(C)(C)C)cc3)c2)nc1Nc1ccc(N2CCN(C)CC2)cc1`: the inhibition at 40 µM amounted to 4.22%.

In turn, `CCOC(=O)c1sc(-c2cccc(NC(=O)c3ccc(C(C)(C)C)cc3)c2)nc1Nc1ccc(N2CCOCC2)cc1` had an inhibition at 40 µM of 6.21%.

Compound `CN1CCN(c2ccc(Nc3nc(-c4cccc(NC(=O)c5cccc(F)c5)c4)sc3C(N)=O)cc2)CC1` registered an inhibition at 40 µM of 2.78%.

`CCOC(=O)c1sc(-c2cccc(NC(=O)c3ccc(C(F)(F)F)cc3)c2)nc1Nc1ccc(N2CCN(C)CC2)cc1` came in with an inhibition at 40 µM of 33%.

In turn, `CCOC(=O)c1sc(-c2cccc(NC(=O)c3ccc(C(F)(F)F)cn3)c2)nc1Nc1ccc(N2CCN(C)CC2)cc1` gave an inhibition at 40 µM of 20.8%.

`CCOC(=O)c1sc(-c2cccc(NC(=O)c3ccc(F)c(Cl)c3)c2)nc1Nc1ccc(N2CCN(C)CC2)cc1` gave an inhibition at 40 µM of 20.7%.

`CCOC(=O)c1sc(-c2cccc(NC(=O)c3ccc(F)cc3)c2)nc1Nc1ccc(N2CCOCC2)cc1` gave an inhibition at 40 µM of 25.8%.

`CCOC(=O)c1sc(-c2cccc(NC(=O)[C@H]3CC[C@H](C)CC3)c2)nc1Nc1ccc(N2CCN(C)CC2)cc1` showed an inhibition at 40 µM of 26.1%.

With `CCOC(=O)c1sc(-c2cccc(NC(=O)c3ccc(F)cc3)c2)nc1Nc1ccc(N2CCN(C)CC2)cc1`, the inhibition at 40 µM is 16.8%.

For `CCOC(=O)c1sc(-c2cccc(NC(=O)c3ccc(F)cc3)c2)nc1Nc1ccc(C(=O)N2CCOCC2)cc1`, at 40 µM the inhibition was 37.3%.

Compound `CCOC(=O)c1sc(-c2cccc(NC(=O)c3ccc(C#N)cc3)c2)nc1Nc1ccc(N2CCN(C)CC2)cc1` displayed an inhibition at 40 µM of 79.1%.

`CN1CCN(c2ccc(Nc3nc(-c4cccc(NC(=O)c5ccco5)c4)sc3C(N)=O)cc2)CC1` yielded an inhibition at 40 µM of 84.3%.

Compound `CN1CCN(c2ccc(Nc3nc(-c4cccc(NC(=O)c5ccc(F)c(Cl)c5)c4)sc3C(=O)O)cc2)CC1` showed an inhibition at 40 µM of 87.9%.

As to `CCOC(=O)c1sc(-c2cccc(NC(=O)c3ccc(C(F)(F)F)cc3)c2)nc1Nc1ccc(C(=O)N2CCOCC2)cc1`, the inhibition at 40 µM was determined as 6.06%.

For the compound `CCOC(=O)c1sc(-c2cccc(NC(=O)c3ccc(N(C)C)cc3)c2)nc1Nc1ccc(N2CCOCC2)cc1`, testing at 40 µM gave an inhibition of 7.96%.

`CN1CCN(c2ccc(Nc3nc(-c4cccc(NC(=O)c5ccc(C(C)(C)C)cc5)c4)sc3C(N)=O)cc2)CC1` had an inhibition at 40 µM of 12.1%.

In turn, `CN1CCN(c2ccc(Nc3nc(-c4cccc(NC(=O)c5ccccc5)c4)sc3C(N)=O)cc2)CC1` had an inhibition at 40 µM of 91.3%.

In turn, `CCOC(=O)c1sc(-c2cccc(NC(=O)c3ccc(C(C)(C)C)cc3)c2)nc1Nc1ccc(C(=O)N2CCOCC2)cc1` returned an inhibition at 40 µM of 13.2%.

On to `CN1CCN(c2ccc(Nc3nc(-c4cccc(NC(=O)c5ccccc5)c4)sc3C(=O)O)cc2)CC1`, for which the inhibition at 40 µM is 11.9%.

Regarding `CCOC(=O)c1sc(-c2cccc(NC(=O)c3ccc(Cl)cc3)c2)nc1Nc1ccc(N2CCN(C)CC2)cc1`, at 40 µM the inhibition was 24.3%.

Another experiment relates to Raji. Description: Antiproliferative activity against human Raji cells measured after 72 hrs by CCK-8 assay. The class given is functional, cell-based.
Conditions: not given
In outline:
as §1
In turn, `CCOC(=O)c1sc(-c2cccc(NC(=O)c3ccc(C#N)cc3)c2)nc1Nc1ccc(N2CCN(C)CC2)cc1` displayed an IC50 of 14 µM.

For `CN1CCN(c2ccc(Nc3nc(-c4cccc(NC(=O)c5ccco5)c4)sc3C(N)=O)cc2)CC1`, the midpoint of inhibition, the IC50, lay at 37.4 µM.

`CN1CCN(c2ccc(Nc3nc(-c4cccc(NC(=O)c5ccc(F)c(Cl)c5)c4)sc3C(=O)O)cc2)CC1` yielded a concentration for half-maximal inhibition (IC50) of 8.74 µM.

In turn, `CN1CCN(c2ccc(Nc3nc(-c4cccc(NC(=O)c5ccccc5)c4)sc3C(N)=O)cc2)CC1` came in with an IC50 of 6.36 µM.
